What was measured:
H22-tumor-bearing mice [1] = assay: H22-tumor-bearing mice: tumor size, tumor weight, HE staining; format: in vivo; settings: for tumor inhibition rate (TIR), tumor weight: 5-Fu ip 200 mg/kg twice a week, SOLB ip 100 mg/kg once daily, 8 days; for tumor size: H22-tumor-bearing mice, compared with model group
Outline: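 In H22-inoculated male Kunming mice (tumors 100~150 mm3, randomised 10~12/group), treatment ran 8 days (daily test agents; 5-Fu twice weekly). Tumor size was measured by Vernier calipers. Tumors were excised after a 16 h fast and ether euthanasia. Inhibition rate was taken from mean tumor indices of drug versus model groups. Tissue was fixed overnight in 4% buffered paraformaldehyde for HE. Mean ± standard error; ANOVA.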

H22-tumor-bearing mice [2] = assay: H22-tumor-bearing mice: tolerability; format: in vivo; settings: for mice analyzed / mice in group: 5-Fu ip 200 mg/kg twice a week, SOLB ip 100 mg/kg once daily, 8 days
Outline: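 Animals bearing 7-day H22 tumors (male Kunming, 10~12/group) were treated once daily 09:00–10:00 for 8 days (test agents ip or po); 5-Fu ip 200 mg/kg was given twice weekly. Appearance and behaviour were observed, and diarrhea, irritation and emaciation were recorded. Body weight was followed over therapy. Liver was fixed overnight in 4% buffered paraformaldehyde for HE.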

ALT and AST = assay: H22-tumor-bearing mice: liver function; format: in vivo; settings: blood of H22-tumor-bearing mice, compared with model group
Outline: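 H22 ascites cells were injected into male Kunming mice; tumors of 100~150 mm3 at 7 days were randomised (10~12/group) against saline model and uninoculated normal groups. Test agents were given daily for 8 days (ip 100 mg/kg; po 400 or 720 mg/kg). After a 16 h fast, blood was taken from the eyes for ALT and AST. Mean ± standard error; ANOVA.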

IL-6 = assay: H22-tumor-bearing mice: IL-6 ELISA of serum and tumor; format: in vivo; settings: for IL-6 concentration, tumor ELISA: tumor tissue, compared with model group
Outline: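 Male Kunming mice (20~22 g) bearing H22 tumors (100~150 mm3 at day 7, 10~12/group) were dosed 8 days: test agents ip 100 mg/kg or po 400/720 mg/kg daily, or 5-Fu ip 200 mg/kg twice weekly. Mice were fasted 16 h and ether-euthanised. IL-6 was measured by ELISA in eye-collected blood and in liquid-nitrogen-frozen tumor tissue. Mean ± standard error; ANOVA.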

[3] = system: JAK2, Tyr705-p-STAT3, Ser725-p-STAT3; assay: H22-tumor-bearing mice: Western blotting of tumor tissue; format: in vivo; settings: compared with model group
SMMC-7721 cells [4] = assay: MTT analysis of SMMC-7721 cells; format: cell-based
Outline: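 SMMC-7721 cells (Shanghai Institute of Cell Biology) were incubated with test extract or compounds, and growth was read by MTT. Mean ± standard error; ANOVA, P<0.05.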

SMMC-7721 cells [5] = assay: Hochest apoptosis test in SMMC-7721 cells; format: cell-based; settings: concentration not given
Outline: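 Apoptosis in SMMC-7721 cells exposed to test extract or compounds was assessed by Hoechst staining per kit instructions. Mean ± standard error; ANOVA.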

Which results are given for O=c1[nH]cc(F)c(=O)[nH]1 [5-Fu, 5-fluorouracil]?
tumor inhibition rate (TIR), tumor weight (H22-tumor-bearing mice [1]): 91.94%; tumor size (H22-tumor-bearing mice [1]): the smallest; HE staining of tumor tissue (H22-tumor-bearing mice [1]; chromatin condensation and nuclear shrinkage, compared to model group): good; mice analyzed / mice in group (H22-tumor-bearing mice [2]): 10/12; appearance and behavior (adverse reactions) (H22-tumor-bearing mice [2]; therapeutic period): diarrhea and alopecia, their appetite was poor; weights of mice (H22-tumor-bearing mice [2]; therapeutic period): steadily increased during the therapeutic period except in the 5-Fu group; liver function: ALT and AST levels (ALT and AST): the best; IL-6 concentration, serum ELISA (IL-6): increasing not decreasing IL-6; IL-6 concentration, tumor ELISA (IL-6): higher than the model group; protein expressions of JAK2, Tyr705-p-STAT3, Ser725-p-STAT3 (Western) [3]: could inhibit protein expressions of JAK2, Tyr705-p-STAT3, and Ser725-p-STAT3

For O=C(/C=C/c1ccc(O)cc1)CC(=O)/C=C/c1ccc(O)cc1 [BIS, bisdemethoxycurcumin], which “growth of SMMC-7721 cells (MTT)” value (SMMC-7721 cells [4]) is on record?
Its value is “could inhibit the growth of SMMC-7721 cells in a dose-dependent manner”.

With O=C(O)/C=C/c1ccc(O)c(O)c1 [CAF, caffeic acid] as the compound, how does the “growth of SMMC-7721 cells (MTT)” value (SMMC-7721 cells [4]) read?
Its value is “no obvious effects”.

For OC[C@H]1O[C@@H](O[C@@H]2OC=C[C@H]3[C@H](O)[C@@H]4O[C@]4(CO)[C@@H]23)[C@H](O)[C@@H](O)[C@@H]1O [CAT, catalpol], which “growth of SMMC-7721 cells (MTT)” value (SMMC-7721 cells [4]) is on record?
Its value is “no obvious effects”.

O=C(/C=C/c1ccc(O)c(O)c1)O[C@@H]1C[C@](O)(C(=O)O)C[C@@H](O)[C@H]1O [CHL, chlorogenic acid] was tested. Which “growth of SMMC-7721 cells (MTT)” value (SMMC-7721 cells [4]) did it give?
The value was “no obvious effects”.

For COc1cc(/C=C/C(=O)CC(=O)/C=C/c2ccc(O)c(OC)c2)ccc1O [CUR, curcumin], which “growth of SMMC-7721 cells (MTT)” value (SMMC-7721 cells [4]) is on record?
Its value is “could inhibit the growth of SMMC-7721 cells in a dose-dependent manner”.

With O=C1C[C@@H](c2ccc(O[C@@H]3O[C@H](CO)[C@@H](O)[C@H](O)[C@H]3O)cc2)Oc2cc(O)ccc21 [LIQ, liquiritin] as the compound, how does the “growth of SMMC-7721 cells (MTT)” value (SMMC-7721 cells [4]) read?
Its value is “no obvious effects”.

With COc1cc2c(c(OC)c1OC)-c1c(cc3c(c1OC)OCO3)CC(C)C(C)C2 (stereo not shown) [SCHB, schisandrin B] as the compound, how does the “growth of SMMC-7721 cells (MTT)” value (SMMC-7721 cells [4]) read?
Its value is “could inhibit the growth of SMMC-7721 cells in a dose-dependent manner”.

Which results are given for COc1cc2c(c(OC)c1OC)-c1c(cc3c(c1OC)OCO3)C[C@H](C)[C@@](C)(O)C2 [SOLB, schisandrol B]?
growth of SMMC-7721 cells (MTT) (SMMC-7721 cells [4]): could inhibit the growth of SMMC-7721 cells in a dose-dependent manner; effect on apoptosis (Hochest), pure compounds (SMMC-7721 cells [5]): an active ingredient of DWYG extract; tumor inhibition rate (TIR), tumor weight (H22-tumor-bearing mice [1]): 34.98%; tumor size (H22-tumor-bearing mice [1]): effective but not better than 5-Fu; mice analyzed / mice in group (H22-tumor-bearing mice [2]): 12/12; liver function: ALT and AST levels (ALT and AST): effective; IL-6 concentration, serum ELISA (IL-6): less than 5-Fu but more than DWYG extract; IL-6 concentration, tumor ELISA (IL-6): less than in the model group; protein expressions of JAK2, Tyr705-p-STAT3, Ser725-p-STAT3 (Western) [3]: could inhibit protein expressions of JAK2, Tyr705-p-STAT3, and Ser725-p-STAT3

demethoxycurcumin was tested. Which “growth of SMMC-7721 cells (MTT)” value (SMMC-7721 cells [4]) did it give?
The value was “could inhibit the growth of SMMC-7721 cells in a dose-dependent manner”.

Which “growth of SMMC-7721 cells (MTT)” value (SMMC-7721 cells [4]) does the source give for deoxyschizandrin here?
The value was “could inhibit the growth of SMMC-7721 cells in a dose-dependent manner”.

And the “effect on apoptosis (Hochest), pure compounds” value (SMMC-7721 cells [5])?
The value was “not good”.

How did the “effect on apoptosis (Hochest), pure compounds” value (SMMC-7721 cells [5]) turn out when schisandrol A [SOLA] was run?
The value was “not good”.

How did the “growth of SMMC-7721 cells (MTT)” value (SMMC-7721 cells [4]) turn out when schisantherin A [SINA] was run?
Its value is “could inhibit the growth of SMMC-7721 cells in a dose-dependent manner”.

— publication PMC7237122 (OncoTargets and therapy, 2020)
